From article PMC4764993 (Canadian journal of physiology and pharmacology, 2015)

Target: MMP-9 (Homo sapiens, UniProt P14780)
Test: In-vitro MMP-9 cleavage assay of synthetic OPN-peptides
Format: biochemical
Conditions: active MMP-9, 20:1 (w/w), 37 °C, 24 h; MS/MS identification of fragments
Method in brief: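 Synthetic N-acetylated, C-amidated mouse OPN peptides, each spanning a candidate cleavage site mid-sequence, incubated with active MMP-9 at 20:1 (w/w) in 1× zymogram developing buffer, 37 °C, 24 h. Controls lacked enzyme or peptide. Reactions C18-desalted, then LC-MS/MS (5–45% acetonitrile over 20 min; MS resolution 70 000, MS2 17 500). Fragments compared against both controls.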

Chain of MMP-9 (P14780 107-707 limits assumed, species assumed): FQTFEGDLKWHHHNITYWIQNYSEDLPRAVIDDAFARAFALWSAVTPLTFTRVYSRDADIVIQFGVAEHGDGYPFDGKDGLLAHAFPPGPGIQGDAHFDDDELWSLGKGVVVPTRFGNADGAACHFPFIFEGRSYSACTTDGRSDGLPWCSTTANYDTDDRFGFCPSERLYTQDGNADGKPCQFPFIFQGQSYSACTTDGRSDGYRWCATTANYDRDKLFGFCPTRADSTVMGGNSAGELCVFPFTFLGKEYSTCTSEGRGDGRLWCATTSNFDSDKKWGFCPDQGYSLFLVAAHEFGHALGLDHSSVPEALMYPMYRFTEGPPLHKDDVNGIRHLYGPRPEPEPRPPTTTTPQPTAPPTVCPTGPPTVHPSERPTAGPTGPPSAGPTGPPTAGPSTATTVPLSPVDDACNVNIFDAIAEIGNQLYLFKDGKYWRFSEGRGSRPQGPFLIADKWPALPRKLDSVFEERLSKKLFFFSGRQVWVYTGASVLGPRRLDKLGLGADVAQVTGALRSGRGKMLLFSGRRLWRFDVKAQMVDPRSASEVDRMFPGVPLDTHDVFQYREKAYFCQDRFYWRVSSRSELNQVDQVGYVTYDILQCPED

Row | MMP-9 cleavage site(s) found in the synthetic peptide | Substance
1 | AQ and LL; position 193-194 and 195-196 | Ac-SLDVIPVAQLLSMPSDQDNN-NH2 [LL fragment]
2 | GL (position 151–152) | Ac-NGRGDSLAYGLRSKSRSFQV-NH2 [GL fragment]
